Columns and labels:
Rat [1] = assay: concentration in plasma after dosing; settings: dosed: Fluorotelomer alcohol 8+2, 12 mg/kg, oral, Male, Harlan Sprague Dawley
Rat [2] = assay: concentration in kidney after dosing; settings: 3 h; dosed: Fluorotelomer alcohol 8+2; 80 mg/kg; oral; Female; Harlan Sprague Dawley
Rat [3] = assay: concentration in plasma after dosing; settings: dosed: Fluorotelomer alcohol 8+2, 24 mg/kg, oral, Male, Harlan Sprague Dawley
Rat [4] = assay: concentration in plasma after dosing; settings: 1.5 h; dosed: Primidone; 30 mg/kg; oral; Female; F344
Rat [5] = assay: concentration in plasma after dosing; settings: 3 h; dosed: Primidone; 130 mg/kg; oral; Male; Harlan Sprague Dawley
Rat [6] = assay: concentration in plasma after dosing; settings: 9 h; dosed: Primidone; 80 mg/kg; oral; Female; F344
Rat [7] = assay: concentration in kidney after dosing; settings: 1848 h; dosed: Perfluorodecanoic acid; 10 mg/kg; oral; Male; Harlan Sprague Dawley
Rat [8] = assay: concentration in plasma after dosing; settings: dosed: Perfluorodecanoic acid, 2 mg/kg, oral, Male, Harlan Sprague Dawley
Rat [9] = assay: concentration in kidney after dosing; settings: 1 h; dosed: Perfluorodecanoic acid; 10 mg/kg; oral; Male; Harlan Sprague Dawley
Rat [10] = assay: concentration in brain after dosing; settings: 864 h; dosed: Perfluorodecanoic acid; 10 mg/kg; oral; Male; Harlan Sprague Dawley
Rat [11] = assay: concentration in liver after dosing; settings: 20 min; dosed: Bis 2-Chloroethoxy Methane; 20 mg/kg; iv; Female; F344
Rat [12] = assay: concentration in plasma after dosing; settings: 3 h; dosed: Bis 2-Chloroethoxy Methane; 20 mg/kg; iv; Female; F344
Rat [13] = assay: concentration in thymus after dosing; settings: 10 min; dosed: Bis 2-Chloroethoxy Methane; 20 mg/kg; iv; Female; F344
Rat [14] = assay: concentration in heart after dosing; settings: 40 min; dosed: Bis 2-Chloroethoxy Methane; 20 mg/kg; iv; Female; F344
Rat [15] = assay: concentration in thymus after dosing; settings: 5 h; dosed: Bis 2-Chloroethoxy Methane; 20 mg/kg; iv; Female; F344
Rat [16] = assay: concentration in thymus after dosing; settings: 3 h; dosed: Bis 2-Chloroethoxy Methane; 20 mg/kg; iv; Male; F344
Rat [17] = assay: concentration in plasma after dosing; settings: 4 h; dosed: Bis 2-Chloroethoxy Methane; 20 mg/kg; iv; Male; F344
Rat [18] = assay: concentration in thymus after dosing; settings: 2 h; dosed: Bis 2-Chloroethoxy Methane; 20 mg/kg; iv; Male; F344
Rat [19] = assay: concentration in plasma after dosing; settings: 4 h; dosed: Bis 2-Chloroethoxy Methane; 40 mg/kg; iv; Male; Harlan Sprague Dawley
human = assay: concentration in plasma after dosing; negative times count back from the end of exposure; settings: dosed: trichloroethylene, 100 ppm, inhalation, duration: 4 hr, person
Procedure, shortened: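 Sampling and analytical methods are those of each source and frequently went unreported. The concentration-versus-time and amount-versus-time points were compiled from published in vivo toxicokinetic studies and two structured collections. Most were digitised from plot screenshots with WebPlotDigitizer, with others copied from tables, in the reported units.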

Rat [20] = assay: concentration in plasma after dosing; settings: dosed: dichloroacetic acid, 10 mg/kg, oral, Male, Harlan Sprague Dawley
Rat [21] = assay: concentration in plasma after dosing; settings: dosed: dichloroacetic acid, 40 mg/kg, oral, Female, Harlan Sprague Dawley
Rat [22] = assay: concentration in plasma after dosing; settings: 5 min; dosed: dichloroacetic acid; 10 mg/kg; iv; Male; F344
Rat [23] = assay: concentration in plasma after dosing; settings: 20 min; dosed: dichloroacetic acid; 10 mg/kg; oral; Male; Harlan Sprague Dawley
Rat [24] = assay: concentration in plasma after dosing; settings: dosed: Wyeth-14643, 2.0 mg/kg, oral, Male, Sprague-Dawley
Rat [25] = assay: concentration in plasma after dosing; settings: dosed: Wyeth-14643, 5.0 mg/kg, oral, Male, Sprague-Dawley
Rat [26] = assay: concentration in thymus after dosing; settings: 6.667 h; dosed: Thiodiglycolic Acid; 20 mg/kg; iv; Female; Harlan Sprague Dawley
Rat [27] = assay: concentration in heart after dosing; settings: 20 min; dosed: Thiodiglycolic Acid; 20 mg/kg; iv; Female; F344
Rat [28] = assay: concentration in liver after dosing; settings: 20 min; dosed: Thiodiglycolic Acid; 20 mg/kg; iv; Female; F344
Rat [29] = assay: concentration in thymus after dosing; settings: 2 h; dosed: Thiodiglycolic Acid; 20 mg/kg; iv; Male; Harlan Sprague Dawley
Rat [30] = assay: concentration in thymus after dosing; settings: 2 h; dosed: Thiodiglycolic Acid; 20 mg/kg; iv; Female; Harlan Sprague Dawley
Rat [31] = assay: concentration in plasma after dosing; settings: 10 min; dosed: Thiodiglycolic Acid; 20 mg/kg; iv; Male; F344
Rat [32] = assay: concentration in plasma after dosing; settings: 6 h; dosed: Di-n-butyl phthalate; 50 mg/kg; oral; Male; Sprague-Dawley
Rat [33] = assay: concentration in plasma after dosing; settings: 2 h; dosed: Di-n-butyl phthalate; 100 mg/kg; oral; Male; Sprague-Dawley

**Q.** `OCCC(F)(F)C(F)(F)C(F)(F)C(F)(F)C(F)(F)C(F)(F)C(F)(F)C(F)(F)F` [Fluorotelomer alcohol 8+2] was tested. Which concentration in plasma (Rat [1]; 0.5 h) did it give?
**A.** 274 ng/mL

**Q.** And the concentration in plasma (Rat [1]; 9 h)?
**A.** 10.3 ng/mL

**Q.** What about the concentration in kidney (Rat [2]) of the same compound?
**A.** 4360 ng/g

**Q.** And the concentration in plasma (Rat [3]; 5 min)?
**A.** 6.79 ng/mL

**Q.** And the concentration in plasma (Rat [3]; 9 h)?
**A.** 23.5 ng/mL

**Q.** What does the source list for `CCC1(c2ccccc2)C(=O)NC(=O)NC1=O` [Phenobarbital]?
**A.** concentration in plasma (Rat [4]): 380 ng/mL; concentration in plasma (Rat [5]): 1210 ng/mL; concentration in plasma (Rat [6]): 2370 ng/mL

**Q.** With `O=C(O)C(F)(F)C(F)(F)C(F)(F)C(F)(F)C(F)(F)C(F)(F)C(F)(F)C(F)(F)C(F)(F)F` [Perfluorodecanoic acid] as the compound, how does the concentration in kidney (Rat [7]) read?
**A.** 4700 ng/g

**Q.** What about the concentration in plasma (Rat [8]; 0.5 h) of the same compound?
**A.** 2500 ng/mL

**Q.** And the concentration in plasma (Rat [8]; 24 h)?
**A.** 7510 ng/mL

**Q.** And the concentration in plasma (Rat [8]; 1848 h)?
**A.** 1090 ng/mL

**Q.** What about the concentration in kidney (Rat [9]) of the same compound?
**A.** 8630 ng/g

**Q.** And the concentration in brain (Rat [10])?
**A.** 917 ng/g

**Q.** For `ClCCOCOCCCl` [Bis 2-Chloroethoxy Methane], which concentration in liver (Rat [11]) is on record?
**A.** 1090 ng/g

**Q.** And the concentration in plasma (Rat [12])?
**A.** 87.3 ng/mL

**Q.** What about the concentration in thymus (Rat [13]) of the same compound?
**A.** 44200 ng/g

**Q.** What about the concentration in heart (Rat [14]) of the same compound?
**A.** 3630 ng/g

**Q.** And the concentration in thymus (Rat [15])?
**A.** 31.7 ng/g

**Q.** And the concentration in thymus (Rat [16])?
**A.** 394 ng/g

**Q.** And the concentration in plasma (Rat [17])?
**A.** 118 ng/mL

**Q.** What about the concentration in thymus (Rat [18]) of the same compound?
**A.** 153 ng/g

**Q.** What about the concentration in plasma (Rat [19]) of the same compound?
**A.** 162 ng/mL

**Q.** How did the concentration in plasma (human; 0 h) turn out when `O=C(O)C(Cl)Cl` [dichloroacetic acid] was run?
**A.** 8 ng/mL

**Q.** What about the concentration in plasma (human; 0.25 h) of the same compound?
**A.** 5 ng/mL

**Q.** What about the concentration in plasma (human; 0.5 h) of the same compound?
**A.** 5 ng/mL

**Q.** And the concentration in plasma (human; 1.75 h)?
**A.** 4 ng/mL

**Q.** What about the concentration in plasma (human; 4 h) of the same compound?
**A.** 5 ng/mL

**Q.** What about the concentration in plasma (human; 12 h) of the same compound?
**A.** 5 ng/mL

**Q.** What about the concentration in plasma (human; -1 h, during exposure) of the same compound?
**A.** 10 ng/mL

**Q.** What about the concentration in plasma (human; -2 h, during exposure) of the same compound?
**A.** 4 ng/mL

**Q.** What about the concentration in plasma (Rat [20]; 2 min) of the same compound?
**A.** 405 ng/mL

**Q.** What about the concentration in plasma (Rat [20]; 0.5 h) of the same compound?
**A.** 274 ng/mL

**Q.** What about the concentration in plasma (Rat [21]; 2 min) of the same compound?
**A.** 787 ng/mL

**Q.** What about the concentration in plasma (Rat [21]; 1 h) of the same compound?
**A.** 6320 ng/mL

**Q.** What about the concentration in plasma (Rat [22]) of the same compound?
**A.** 12400 ng/mL

**Q.** What about the concentration in plasma (Rat [23]) of the same compound?
**A.** 291 ng/mL

**Q.** `Cc1cccc(Nc2cc(Cl)nc(SCC(=O)O)n2)c1C` was tested. Which concentration in plasma (Rat [24]; 0.25 h) did it give?
**A.** 912 ng/mL

**Q.** And the concentration in plasma (Rat [24]; 4 h)?
**A.** 257 ng/mL

**Q.** And the concentration in plasma (Rat [25]; 0.5 h)?
**A.** 1970 ng/mL

**Q.** And the concentration in plasma (Rat [25]; 10 h)?
**A.** 150 ng/mL

**Q.** How did the concentration in thymus (Rat [26]) turn out when `O=C(O)CSCC(=O)O` [Thiodiglycolic Acid] was run?
**A.** 245 ng/g

**Q.** And the concentration in heart (Rat [27])?
**A.** 3600 ng/g

**Q.** And the concentration in liver (Rat [28])?
**A.** 162000 ng/g

**Q.** And the concentration in thymus (Rat [29])?
**A.** 2120 ng/g

**Q.** What about the concentration in thymus (Rat [30]) of the same compound?
**A.** 2180 ng/g

**Q.** What about the concentration in plasma (Rat [31]) of the same compound?
**A.** 25400 ng/mL

**Q.** For `CCCCOC(=O)c1ccccc1C(=O)O` [Mono-n-butyl phthalate], which concentration in plasma (Rat [32]) is on record?
**A.** 1890 ng/mL

**Q.** And the concentration in plasma (Rat [33])?
**A.** 3520 ng/mL
